# Experimental data pooled from the literature.
# Protocols differ between the studies behind these lines.
# Target: Focal adhesion kinase 1 (PTK2, Homo sapiens, UniProt Q05397)
Structure (SMILES),test,setting,endpoint,result
COc1ncccc1-c1cnn2ccc(N3CCN(C(=O)OC(C)C)CC3)nc12,"binding, competition with immobilised ligand",1 µM,remaining binding,97%
Cn1cc(-c2cccc(N3CCc4c(sc5c4CC(C)(C)C5)C3=O)c2CO)cc(Nc2ccncn2)c1=O,"enzyme activity, inhibitor",1 µM,inhibition,3%
Cn1cncc1[C@](O)(COc1ccc(C#N)cc1-c1ccc(OC(F)(F)F)cc1)c1ccc(C#N)cc1,"cell-free assay, competition with immobilised ligand",1 µM,remaining binding,77%
C#Cc1n[nH]c2c(-c3cn(C(C)c4ccccn4)c(=O)[nH]c3=O)cc(F)cc12 (stereo not shown),"enzyme activity, inhibitor",1 µM,inhibition,5.6%
N#CC1(c2ccccn2)CCN(Cc2cc(C(=O)O)c(=O)n3ccccc23)CC1,"cell-free assay, competition with immobilised ligand",1 µM,remaining binding,100%
Cc1nn(C)cc1-c1nc2c(N3CCN(Cc4ccc(Cl)cc4)CC3)c(Cl)cnc2[nH]1,"binding, competition with immobilised ligand",1 µM,remaining binding,95%
O=c1[nH]c2ccccc2n1C1CCN(Cc2ccc(-c3[nH]c4cc5ncnc5cc4nc3-c3ccccc3)cc2)CC1,cell-free assay,0.5 µM,remaining signal,108%
Nc1ncc(-c2nc(N3CCOCC3)nc(N3CCOCC3)n2)c(C(F)F)n1,"binding, competition with immobilised ligand",10 µM,remaining binding,100%
Cn1cc(-c2cc(F)cc(N3CCn4c(cc5c4CCCC5)C3=O)c2CO)cc(Nc2ccc(N3CCN(C4COC4)CC3)cn2)c1=O,"enzyme activity, inhibitor",0.1 µM,inhibition,18%
CC(C)(C)c1cc(C=C(C#N)C#N)cc(Br)c1O,"enzyme activity, inhibitor",0.5 µM,remaining activity,107%
